# The list is not random: actives were taken first. Their share in the collection is about 3.8%.
# hERG rescue: shields human hERG channel from block by proarrhythmic agents; activation (rescue from dofetilide block), less the hit threshold, % at 10 µM; CHO-hERG, FluxOR thallium flux, dofetilide IC70 present; 310,000 compounds, 0.51% hits; AID 1511;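 active = activation above the mean of controls blocked by dofetilide plus 5 SD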;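 note: thallium influx through hERG after potassium depolarization seen as dye fluorescence rise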
# KCNQ1 block: blocks the human KCNQ1 potassium channel; P51787; 310,000 compounds, 1.3% hits; CHO-K1 KCNQ1, FluxOR thallium flux fluorescence; stronger effect = higher value; B-score at 10 µM; AID 2642;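 active = compounds whose thallium flux B-score, printed positive for inhibition, exceeds three library SD while starting fluorescence stays within three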;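 note: channel opened by potassium depolarization with thallium stimulus after 20 min compound exposure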
# Kir21 inh: Kir2.1 (mouse) channel inhibition | HEK293-Kir2.1, FluxOR thallium flux fluorescence; stronger effect = lower value | P35561 | B-score at 10 µM | 310,000 compounds, 0.85% hits;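 active = fluorescence ratio B-score at or below minus 3 SD of library scores, with starting-brightness B-score within 2 SD, cut at about -4.2 in these data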;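 note: channel flux triggered by added potassium and thallium sulfate stimulus; B-score of peak minus minimum fluorescence over baseline after thallium stimulus; more negative B-score means stronger Kir2.1 block with less thallium influx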
# KCNK9 block: human KCNK9 channel inhibition; 310,000 compounds, 1.2% hits; B-score at 10 µM; AID 488922; Q9NPC2; HEK293 KCNK9, FluxOR thallium flux fluorescence; stronger effect = lower value;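 active = ratio B-score over 3 SD below the library mean, with starting fluorescence within 5 SD of its mean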;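 note: negative B-score means less thallium flux so channel inhibition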
# Target sequence (Q9NPC2 whole entry, looked up): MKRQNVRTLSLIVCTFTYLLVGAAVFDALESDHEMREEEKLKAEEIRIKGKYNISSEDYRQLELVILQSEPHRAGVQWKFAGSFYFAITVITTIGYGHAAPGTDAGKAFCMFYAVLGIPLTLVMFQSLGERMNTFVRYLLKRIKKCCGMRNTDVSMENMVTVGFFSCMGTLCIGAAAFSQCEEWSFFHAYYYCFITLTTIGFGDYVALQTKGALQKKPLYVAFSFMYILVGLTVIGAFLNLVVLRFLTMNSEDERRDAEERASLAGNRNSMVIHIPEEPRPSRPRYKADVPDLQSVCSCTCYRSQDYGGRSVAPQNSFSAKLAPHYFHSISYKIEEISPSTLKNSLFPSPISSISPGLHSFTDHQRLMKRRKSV
# KCNQ1 pot: potentiates or activates the human KCNQ1 potassium channel; P51787; CHO-K1 KCNQ1, thallium flux FluxOR fluorescence; stronger effect = higher value; B-score at 10 µM; 310,000 compounds, 0.35% hits; AID 2648;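 active = fluorescence ratio B-score, a plate-corrected score, at least three library SD, with initial intensity B-score within 5 SD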
#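 System: Stable KCNQ1 CHO-K1 line | Incubation: 90 min dye loading and 20 min compound exposure, both at room temperature | Measure: Ratio B score | Medium: Assay buffer for compound exposure, DMSO matched across wells | Compound dosing: Single-concentration screen | Probe or stimulus: K+/Tl+ depolarizing stimulus | Measured by: Kinetic FluxOR fluorescence, 10 s baseline plus 110 s post-stimulus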
# KCNK3 inh: human KCNK3 channel inhibition, primary screen; CHO-KCNK3 thallium flux, FluxOR fluorescence; stronger effect = lower value; 340,000 compounds, 0.84% hits; O14649; B-score at 10 µM;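 active = B-score under library mean minus 4 SD, starting fluorescence ratio at most library mean plus 5 SD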;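 note: more negative B-score means stronger inhibition of thallium flux through KCNK3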
# KCNK3 confirm: human KCNK3 channel inhibition, confirmation assay; 2,400 compounds, 99% hits; CHO-KCNK3 thallium flux, FluxOR fluorescence; 0% buffer, 100% carvedilol maximal block; shares compounds with KCNK3 inh; ratio percent of control, % at 10 µM;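 active = ratio percent of control, averaged over triplicates, above buffer control mean plus 5 SD, cut at about 64% in these data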;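 note: ratio is the fluorescence rise from min to max over baseline after thallium stimulus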
# KCNK3 noninduced: activity in cells without induced KCNK3 expression; 2,400 compounds, 40% hits; thallium flux ratio (lower = more inhibition) at 10 µM; non-induced KCNK3 parental cells, FluxOR thallium flux; stronger effect = lower value; shares compounds with KCNK3 inh;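 active = thallium flux ratio, averaged over three wells, more than 5 SD below the buffer control mean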;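 note: host cells are CHO cells without KCNK3 induction; ratio is peak minus trough fluorescence over baseline then normalized to buffer controls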
# Active calls of the source: *; i = inactive; / = no result given.
SMILES,hERG rescue,KCNQ1 block,Kir21 inh,KCNK9 block,KCNQ1 pot,KCNK3 inh,KCNK3 confirm,KCNK3 noninduced
COc1ccccc1OCC(=O)N/N=C/c1c(O)ccc2ccccc12,-22.2,i,0.38,-8.6*,i,-10.2*,132.3*,i
CCCCC1(CO)C(=O)N(c2ccccc2)N(c2ccccc2)C1=O,-5.2,i,0.82,i,i,i,/,/
CCCNC(=O)c1c(N)n(-c2cc(OC)cc(OC)c2)c2nc3ccccc3nc12,-9.0,i,1.95,i,i,-9.18*,125.0*,i
CCCc1cc(C(=O)Cc2ccc(C(=O)OCC)o2)c(O)cc1O,-2.8,i,-2.77,-16.9*,i,-11.2*,104.3*,0.133*
COc1cc(/C=C(\NC(C)=O)C(=O)Nc2ccc(NC(C)=O)cc2)ccc1OC(C)=O,-2.0,i,-0.6,i,i,i,/,/
CC1Cc2ccccc2N1Cc1cccc([N+](=O)[O-])c1 (stereo not drawn),-6.9,i,0.16,i,i,-13.5*,109.3*,i
Cc1cccc(-c2cc3nc4c(c(N5CCCC(O)C5)n3n2)CCC4)c1 (stereo not drawn),-2.6,i,-0.02,i,i,-10.1*,102.7*,i
CCc1ccc(CNC(=O)CCn2ccc3cc(S(=O)(=O)N4CCCC4)ccc32)cc1,-6.5,i,-1.3,i,i,-10.4*,117.3*,0.154*
Cc1cc(C(=O)CN2C(=O)c3cccc(N)c3C2=O)c(C)n1Cc1cccs1,-7.5,i,-2.1,i,i,-10.9*,121.3*,i
O=C1c2ccccc2C(Nc2ccc(F)c(Cl)c2)N1Cc1ccco1 (stereo not drawn),-13.0,i,-1.78,i,i,-8.71*,97.7*,i
CCN(Cc1ccccc1)C(=O)c1cc2c(=O)oc3ccc(C)cc3c2s1,-20.4,6*,-0.16,i,i,-8.89*,111.0*,0.123*
Oc1c(C=C2N=c3ccccc3=N2)sc(=S)n1-c1ccccc1,-8.0,i,0.78,i,i,i,/,/
CN1C(=O)C2C3c4ccccc4C(c4ccccc43)[C@@H]2C1=O (stereo partly drawn),-5.5,i,-0.18,i,i,i,/,/
N#Cc1ccc(/C=C\c2nccc3c2[nH]c2ccccc23)cc1,-14.3,i,-0.39,i,i,-9.95*,116.3*,0.158*
C=CCSc1nc(N(CC)CC)c2sccc2n1,-5.7,i,-1.34,i,i,-10.1*,121.0*,i
O=C(Nc1ccc(Cl)cc1Cl)c1ccc(-c2ccccc2)cc1,-3.9,i,0,i,i,i,/,/
CCc1c(-c2ccccc2)nc2nc(C)c(C)nn12,-7.8,i,0.01,i,i,-8.91*,104.3*,0.139*
CCN(C(=O)COC(=O)CSc1cc(C)c2ccccc2n1)c1ccccc1,-15.1,i,-1.1,i,i,-9.6*,97.3*,i
Cc1cc(=O)oc2cc(OC(=O)C3CCN(C(=O)c4ccc(F)cc4)CC3)ccc12,-11.4,i,0.73,i,i,i,/,/
Cc1cc(C(=O)O)ccc1N=Cc1c(O)ccc2ccccc12,-8.9,i,-1,i,i,i,/,/
CN(Cc1ccco1)S(=O)(=O)c1csc(C(N)=O)c1,-2.8,i,0.03,i,i,i,/,/
CCc1nc(SCC(=O)Nc2nnc(CC)s2)c2c(C)c(C)sc2n1,-1.1,i,1.41,i,i,i,/,/
COc1ccc(CNCC(O)(c2ccccc2)c2ccccc2)cc1OC,-8.9,i,-0.84,i,i,i,/,/
O=C(CSc1ccc(Cl)cc1)N1CCN(c2c(Cl)cccc2[N+](=O)[O-])CC1,-9.1,i,0.18,i,i,-9.87*,117.3*,0.144*

# Screens deposited in PubChem BioAssay by Johns Hopkins Ion Channel Center.
